How the values were obtained:
Assay type in all cases: functional
SF-268 = experiment: Growth inhibition of human SF268 cells after 48 hrs by sulforhodamine B assay; conditions: SF-268, 48 h
Summary of the method: (§1)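 NCI 60-cell-line panel (nine tumour subpanels), five-dose format: 10-fold dilutions from 10^-4 to 10^-8 M, 48 h continuous exposure, SRB protein stain. Percent growth at each level is derived from time-zero, untreated control and treated absorbances. GI50 is the concentration where [(Ti−Tz)/(C−Tz)]×100 = 50. Values outside the tested range are reported as above or below the limit.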

LOX IMVI = experiment: Growth inhibition of human LOXIMVI cells after 48 hrs by sulforhodamine B assay; summary of the method: as §1
NCI-H226 = experiment: Growth inhibition of human NCI-H226 cells after 48 hrs by sulforhodamine B assay; conditions: NCI-H226, 48 h; summary of the method: as §1
BT-549 = experiment: Growth inhibition of human BT549 cells after 48 hrs by sulforhodamine B assay; conditions: BT-549, 48 h
Summary of the method: (§2)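 NCI full ~60 cell line panel. Five 10-fold concentrations from 10^-4 to 10^-8 M, 48 h continuous exposure, SRB protein read-out. Time-zero, control and treated absorbances give percentage growth. GI50 is the concentration where [(Ti−Tz)/(C−Tz)]×100 = 50; TGI is where Ti = Tz; LC50 is where [(Ti−Tz)/Tz]×100 = −50.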

ACHN = experiment: Growth inhibition of human ACHN cells after 48 hrs by sulforhodamine B assay; summary of the method: as §2
[1] = Growth inhibition of human HOP92 cells after 48 hrs by sulforhodamine B assay; conditions: HOP-92, 48 h; summary of the method: as §2
PC-3 = experiment: Growth inhibition of human PC3 cells after 48 hrs by sulforhodamine B assay; conditions: PC-3, 48 h; summary of the method: as §1
HT-29 = experiment: Growth inhibition of human HT-29 cells after 48 hrs by sulforhodamine B assay; conditions: HT-29, 48 h; summary of the method: as §2
U-251 = experiment: Growth inhibition of human U251 cells after 48 hrs by sulforhodamine B assay; conditions: U-251, 48 h
Summary of the method: (§3)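 NCI 60-cell-line panel, five-dose run at 10-fold dilutions from 10^-4 to 10^-8 M, 48 h continuous exposure. Viability by SRB protein stain. Percent growth is taken from time-zero, untreated-control and treated absorbances. GI50 is the concentration giving a 50% lower net protein increase than in control cells. TGI is taken at Ti = Tz, LC50 at a 50% loss of initial protein.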

[2] = Growth inhibition of human NCI-ADR-RES cells after 48 hrs by sulforhodamine B assay; summary of the method: as §1
OVCAR-3 = experiment: Growth inhibition of human OVCAR3 cells after 48 hrs by sulforhodamine B assay; conditions: OVCAR-3, 48 h; summary of the method: as §1
Malme-3M = experiment: Growth inhibition of human MALME-3M cells after 48 hrs by sulforhodamine B assay; summary of the method: as §1
MCF7 = experiment: Growth inhibition of human MCF7 cells after 48 hrs by sulforhodamine B assay; conditions: MCF7, 48 h; summary of the method: as §1
SK-OV-3 = experiment: Growth inhibition of human SKOV3 cells after 48 hrs by sulforhodamine B assay; conditions: SK-OV-3, 48 h; summary of the method: as §3
MDA-MB-468 = experiment: Growth inhibition of human MDA-MB-468 cells after 48 hrs by sulforhodamine B assay; conditions: MDA-MB-468, 48 h; summary of the method: as §1
[3] = Growth inhibition of human RXF393 cells after 48 hrs by sulforhodamine B assay; conditions: RXF 393, 48 h; summary of the method: as §1
SR = experiment: Growth inhibition of human SR cells after 48 hrs by sulforhodamine B assay; summary of the method: as §3
HCT-15 = experiment: Growth inhibition of human HCT15 cells after 48 hrs by sulforhodamine B assay; conditions: HCT-15, 48 h; summary of the method: as §2
SK-MEL-2 = experiment: Growth inhibition of human SK-MEL-2 cells after 48 hrs by sulforhodamine B assay; conditions: SK-MEL-2, 48 h; summary of the method: as §3
KM12 = experiment: Growth inhibition of human KM12 cells after 48 hrs by sulforhodamine B assay; conditions: KM12, 48 h; summary of the method: as §1
[4] = Growth inhibition of human HCC2998 cells after 48 hrs by sulforhodamine B assay; conditions: HCC 2998, 48 h; summary of the method: as §2
IGROV-1 = experiment: Growth inhibition of human IGROV1 cells after 48 hrs by sulforhodamine B assay; conditions: IGROV-1, 48 h; summary of the method: as §2
A498 = experiment: Growth inhibition of human A498 cells after 48 hrs by sulforhodamine B assay; conditions: A498, 48 h; summary of the method: as §2
HOP-62 = experiment: Growth inhibition of human HOP62 cells after 48 hrs by sulforhodamine B assay; conditions: HOP-62, 48 h; summary of the method: as §2
SF-295 = experiment: Growth inhibition of human SF295 cells after 48 hrs by sulforhodamine B assay; conditions: SF-295, 48 h; summary of the method: as §1
HL-60(TB) = experiment: Growth inhibition of human HL-60(TB) cells after 48 hrs by sulforhodamine B assay; conditions: HL-60, 48 h
Summary of the method: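 NCI 60-cell panel protocol: cells exposed continuously for 48 h to five 10-fold dilutions from 10^-4 to 10^-8 M. Growth estimated by SRB protein staining with time-zero, untreated-control and treated absorbances. Percentage growth computed at each level, and GI50 taken as the concentration giving a 50% lower net protein increase than control cells.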

[5] = Growth inhibition of human UO31 cells after 48 hrs by sulforhodamine B assay; conditions: UO-31, 48 h; summary of the method: as §3
[6] = read-out: LC50 (the source's name)

COc1ccc(-c2nnc(SCC(=O)Nc3ccc(/C(C)=N/O)cc3)n2-c2ccccc2)cc1OC
GI50 (SF-268): 3.07 µM | TGI (SF-268): 20.3 µM | CC50 (SF-268; [6]): > 100 µM | GI50 (LOX IMVI): > 100 µM | TGI (LOX IMVI): > 100 µM | CC50 (LOX IMVI; [6]): > 100 µM | GI50 (NCI-H226): 7.28 µM | TGI (NCI-H226): > 100 µM | CC50 (NCI-H226; [6]): > 100 µM | GI50 (BT-549): 13.7 µM | TGI (BT-549): > 100 µM | CC50 (BT-549; [6]): > 100 µM | GI50 (ACHN): 8.08 µM | TGI (ACHN): > 100 µM | CC50 (ACHN; [6]): > 100 µM | GI50 [1]: 2120 nM | TGI [1]: 6.42 µM | CC50 [1, 6]: > 100 µM | GI50 (PC-3): > 100 µM | TGI (PC-3): > 100 µM | CC50 (PC-3; [6]): > 100 µM | GI50 (HT-29): > 100 µM | TGI (HT-29): > 100 µM | CC50 (HT-29; [6]): > 100 µM | GI50 (U-251): 3.62 µM | TGI (U-251): 19.6 µM | CC50 (U-251; [6]): > 100 µM | GI50 [2]: > 100 µM | TGI [2]: > 100 µM | CC50 [2, 6]: > 100 µM | GI50 (OVCAR-3): 7.87 µM | TGI (OVCAR-3): > 100 µM | CC50 (OVCAR-3; [6]): > 100 µM | GI50 (Malme-3M): 17.2 µM | TGI (Malme-3M): > 100 µM | CC50 (Malme-3M; [6]): > 100 µM | GI50 (MCF7): > 100 µM | TGI (MCF7): > 100 µM | CC50 (MCF7; [6]): > 100 µM | GI50 (SK-OV-3): 2730 nM | TGI (SK-OV-3): 13.7 µM | CC50 (SK-OV-3; [6]): > 100 µM | GI50 (MDA-MB-468): 16.4 µM | TGI (MDA-MB-468): > 100 µM | CC50 (MDA-MB-468; [6]): > 100 µM | GI50 [3]: 2560 nM | TGI [3]: 7.11 µM | CC50 [3, 6]: > 100 µM | GI50 (SR): > 100 µM | TGI (SR): > 100 µM | CC50 (SR; [6]): > 100 µM | GI50 (HCT-15): > 100 µM | TGI (HCT-15): > 100 µM | CC50 (HCT-15; [6]): > 100 µM | GI50 (SK-MEL-2): 5.04 µM | TGI (SK-MEL-2): 28.8 µM | CC50 (SK-MEL-2; [6]): > 100 µM | GI50 (KM12): > 100 µM | TGI (KM12): > 100 µM | CC50 (KM12; [6]): > 100 µM | GI50 [4]: > 100 µM | TGI [4]: > 100 µM | CC50 [4, 6]: > 100 µM | GI50 (IGROV-1): 3.74 µM | TGI (IGROV-1): 29.4 µM | CC50 (IGROV-1; [6]): > 100 µM | GI50 (A498): 2720 nM | TGI (A498): 46.1 µM | CC50 (A498; [6]): > 100 µM | GI50 (HOP-62): 2060 nM | TGI (HOP-62): 6.8 µM | CC50 (HOP-62; [6]): > 100 µM | GI50 (SF-295): 3.39 µM | TGI (SF-295): 37.7 µM | CC50 (SF-295; [6]): > 100 µM | GI50 (HL-60(TB)): > 100 µM | TGI (HL-60(TB)): > 100 µM | CC50 (HL-60(TB); [6]): > 100 µM | GI50 [5]: > 100 µM | TGI [5]: > 100 µM | CC50 [5, 6]: > 100 µM
